From ChEMBL document CHEMBL3286292, “Synthesis and antimicrobial activity of amine linked bis- and tris-heterocycles” (2014)
Activity calls are given as the source filed them. No cut-off for these calls is given here.

Legend:
Format in all cases: functional
Staphylococcus aureus [1] = test: Antibacterial activity against Staphylococcus aureus assessed as growth inhibition at 25 ug/well after 24 hrs by agar well diffusion method; conditions: for zone of inhibition at 25 µg/disc: read-out: DIZ
How it was run: (§1)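 Agar well diffusion on […] swabbed with a 24 h broth culture. Samples were dissolved in DMSO and loaded at three per-well amounts into 6 mm wells. Incubation was 37 °C for 24 h, then inhibition zone diameter was read in mm. DMSO served as the negative control. Runs were in duplicate and averaged.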

Staphylococcus aureus [2] = test: Antibacterial activity against Staphylococcus aureus assessed as growth inhibition at 50 ug/well after 24 hrs by agar well diffusion method; conditions: for zone of inhibition at 50 µg/disc: read-out: DIZ; how it was run: as §1
Staphylococcus aureus [3] = test: Antibacterial activity against Staphylococcus aureus assessed as growth inhibition at 100 ug/well after 24 hrs by agar well diffusion method; conditions: for zone of inhibition at 100 µg/disc: read-out: DIZ; how it was run: as §1
Bacillus subtilis [4] = test: Antibacterial activity against Bacillus subtilis assessed as growth inhibition at 25 ug/well after 24 hrs by agar well diffusion method; conditions: for zone of inhibition at 25 µg/disc: read-out: DIZ; how it was run: as §1
Bacillus subtilis [5] = test: Antibacterial activity against Bacillus subtilis assessed as growth inhibition at 50 ug/well after 24 hrs by agar well diffusion method; conditions: for zone of inhibition at 50 µg/disc: read-out: DIZ; how it was run: as §1
Bacillus subtilis [6] = test: Antibacterial activity against Bacillus subtilis assessed as growth inhibition at 100 ug/well after 24 hrs by agar well diffusion method; conditions: for zone of inhibition at 100 µg/disc: read-out: DIZ; how it was run: as §1
Pseudomonas aeruginosa [7] = test: Antibacterial activity against Pseudomonas aeruginosa assessed as growth inhibition at 25 ug/well after 24 hrs by agar well diffusion method; conditions: for zone of inhibition at 25 µg/disc: read-out: DIZ; how it was run: as §1
Pseudomonas aeruginosa [8] = test: Antibacterial activity against Pseudomonas aeruginosa assessed as growth inhibition at 50 ug/well after 24 hrs by agar well diffusion method; conditions: for zone of inhibition at 50 µg/disc: read-out: DIZ; how it was run: as §1
Pseudomonas aeruginosa [9] = test: Antibacterial activity against Pseudomonas aeruginosa assessed as growth inhibition at 100 ug/well after 24 hrs by agar well diffusion method; conditions: for zone of inhibition at 100 µg/disc: read-out: DIZ; how it was run: as §1
Klebsiella pneumoniae [10] = test: Antibacterial activity against Klebsiella pneumoniae assessed as growth inhibition at 25 ug/well after 24 hrs by agar well diffusion method; conditions: for zone of inhibition at 25 µg/disc: read-out: DIZ; how it was run: as §1
Klebsiella pneumoniae [11] = test: Antibacterial activity against Klebsiella pneumoniae assessed as growth inhibition at 50 ug/well after 24 hrs by agar well diffusion method; conditions: for zone of inhibition at 50 µg/disc: read-out: DIZ; how it was run: as §1
Klebsiella pneumoniae [12] = test: Antibacterial activity against Klebsiella pneumoniae assessed as growth inhibition at 100 ug/well after 24 hrs by agar well diffusion method; conditions: for zone of inhibition at 100 µg/disc: read-out: DIZ; how it was run: as §1
Aspergillus niger [13] = test: Antifungal activity against Aspergillus niger assessed as inhibition of spore germination at 25 ug/well after 48 hrs by agar well diffusion method; conditions: for zone of inhibition at 25 µg/disc: read-out: DIZ
How it was run: (§2)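 Well diffusion using 6 mm bored wells loaded with DMSO solutions at three per-well amounts, with a DMSO negative control. Plates were held at 28 °C for 48 h, then zone of inhibition diameter was measured in mm. Runs were in duplicate and averaged.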

Aspergillus niger [14] = test: Antifungal activity against Aspergillus niger assessed as inhibition of spore germination at 50 ug/well after 48 hrs by agar well diffusion method; conditions: for zone of inhibition at 50 µg/disc: read-out: DIZ; how it was run: as §2
Staphylococcus aureus [15] = test: Antibacterial activity against Staphylococcus aureus assessed as growth inhibition after 24 hrs by broth dilution method
How it was run: (§3)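 Tube broth dilution with fresh nutrient broth as diluent and a 24 h old bacterial culture. Compound dilutions were added to the tubes, which were incubated at 37 °C for 24 h. Solvent control without sample was run in parallel. MIC was the lowest concentration showing no visible turbidity.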

Bacillus subtilis [16] = test: Antibacterial activity against Bacillus subtilis assessed as growth inhibition after 24 hrs by broth dilution method; how it was run: as §3
Pseudomonas aeruginosa [17] = test: Antibacterial activity against Pseudomonas aeruginosa assessed as growth inhibition after 24 hrs by broth dilution method; how it was run: as §3
Klebsiella pneumoniae [18] = test: Antibacterial activity against Klebsiella pneumoniae assessed as growth inhibition after 24 hrs by broth dilution method; how it was run: as §3
Aspergillus niger [19] = test: Antifungal activity against Aspergillus niger assessed as growth inhibition after 48 hrs by broth dilution method
How it was run: (§4)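 Tube broth dilution with nutrient broth as diluent. Compound dilutions were added to fungal cultures and incubated at 28 °C for 48 h. A solvent control without sample was included. MIC was the lowest concentration with no visible growth or turbidity.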

Penicillium chrysogenum [20] = test: Antifungal activity against Penicillium chrysogenum assessed as growth inhibition after 48 hrs by broth dilution method; how it was run: as §4
Staphylococcus aureus [21] = test: Bactericidal activity against Staphylococcus aureus after 24 hrs
Bacillus subtilis [22] = test: Bactericidal activity against Bacillus subtilis after 24 hrs
Pseudomonas aeruginosa [23] = test: Bactericidal activity against Pseudomonas aeruginosa after 24 hrs
Klebsiella pneumoniae [24] = test: Bactericidal activity against Klebsiella pneumoniae after 24 hrs
Aspergillus niger [25] = test: Fungicidal activity against Aspergillus niger after 48 hrs
Penicillium chrysogenum [26] = test: Fungicidal activity against Penicillium chrysogenum after 48 hrs
Staphylococcus aureus [27] = test: Ratio of MBC to MIC for Staphylococcus aureus

SMILES | zone of inhibition at 25 µg/disc (Staphylococcus aureus [1]) [mm] | zone of inhibition at 50 µg/disc (Staphylococcus aureus [2]) [mm] | zone of inhibition at 100 µg/disc (Staphylococcus aureus [3]) [mm] | zone of inhibition at 25 µg/disc (Bacillus subtilis [4]) [mm] | zone of inhibition at 50 µg/disc (Bacillus subtilis [5]) [mm] | zone of inhibition at 100 µg/disc (Bacillus subtilis [6]) [mm] | zone of inhibition at 25 µg/disc (Pseudomonas aeruginosa [7]) [mm] | zone of inhibition at 50 µg/disc (Pseudomonas aeruginosa [8]) [mm] | zone of inhibition at 100 µg/disc (Pseudomonas aeruginosa [9]) [mm] | zone of inhibition at 25 µg/disc (Klebsiella pneumoniae [10]) [mm] | zone of inhibition at 50 µg/disc (Klebsiella pneumoniae [11]) [mm] | zone of inhibition at 100 µg/disc (Klebsiella pneumoniae [12]) [mm] | zone of inhibition at 25 µg/disc (Aspergillus niger [13]) [mm] | zone of inhibition at 50 µg/disc (Aspergillus niger [14]) [mm] | MIC (Staphylococcus aureus [15]) [µg] | MIC (Bacillus subtilis [16]) [µg] | MIC (Pseudomonas aeruginosa [17]) [µg] | MIC (Klebsiella pneumoniae [18]) [µg] | MIC (Aspergillus niger [19]) [µg] | MIC (Penicillium chrysogenum [20]) [µg] | other results
Clc1ccc(-c2csc(Nc3cc(-c4ccc(Cl)cc4)n(-c4nc(-c5ccc(Cl)cc5)cs4)n3)n2)cc1 | 34 | 36 | 38 | 29 | 32 | 35 | 20 | 22 | 25 | 35 | 37 | 41 | 29 | 31 | 6.25 | 25 | 50 | 25 | 12.5 | 50 | MBC (Staphylococcus aureus [21]): 12.5 µg; MBC (Bacillus subtilis [22]): 100 µg; MBC (Pseudomonas aeruginosa [23]): 200 µg; MBC (Klebsiella pneumoniae [24]): 100 µg; MFC (Aspergillus niger [25]): 100 µg; MFC (Penicillium chrysogenum [26]): 200 µg; Ratio (Staphylococcus aureus [27]): 2
CC(=O)N1CCN(c2ccc(OCC3COC(Cn4ccnc4)(c4ccc(Cl)cc4Cl)O3)cc2)CC1 (stereo unspecified) [KETOCONAZOLE] | – | – | – | – | – | – | – | – | – | – | – | – | – | – | – | – | – | – | 6.25 | 12.5 | –
c1ccc(-c2csc(Nc3cc(-c4ccccc4)n(-c4nc(-c5ccccc5)cs4)n3)n2)cc1 | 29 | 31 | 32 | 25 | 26 | 28 | 17 | 18 | 21 | 30 | 32 | 35 | 25 | 28 | 12.5 | 50 | 50 | 50 | 25 | 50 | MBC (Staphylococcus aureus [21]): 50 µg; MBC (Bacillus subtilis [22]): 200 µg; MBC (Pseudomonas aeruginosa [23]): >200 µg; MBC (Klebsiella pneumoniae [24]): >200 µg; MFC (Aspergillus niger [25]): 100 µg; MFC (Penicillium chrysogenum [26]): 200 µg
Cc1ccc(-c2csc(NC3=NN(C(N)=S)[C@@H](c4ccc(C)cc4)C3)n2)cc1 | – | – | – | – | – | – | – | – | – | – | – | – | – | – | – | – | – | – | – | – | growth inhibition (GI) (Staphylococcus aureus [1]): inactive; growth inhibition (GI) (Staphylococcus aureus [2]): inactive; growth inhibition (GI) (Staphylococcus aureus [3]): inactive; growth inhibition (GI) (Bacillus subtilis [4]): inactive; growth inhibition (GI) (Bacillus subtilis [5]): inactive; growth inhibition (GI) (Bacillus subtilis [6]): inactive; growth inhibition (GI) (Pseudomonas aeruginosa [7]): inactive; growth inhibition (GI) (Pseudomonas aeruginosa [8]): inactive; growth inhibition (GI) (Pseudomonas aeruginosa [9]): inactive; growth inhibition (GI) (Klebsiella pneumoniae [10]): inactive; growth inhibition (GI) (Klebsiella pneumoniae [11]): inactive; growth inhibition (GI) (Klebsiella pneumoniae [12]): inactive; growth inhibition (GI) (Aspergillus niger [13]): inactive; zone of inhibition (Aspergillus niger [14]): inactive
c1ccc(-c2coc(Nc3cc(-c4ccccc4)n(-c4nc(-c5ccccc5)cs4)n3)n2)cc1 | 8 | 10 | 13 | 8 | 10 | 12 | – | – | 6 | 8 | 10 | 13 | 9 | 10 | – | – | – | – | – | – | growth inhibition (GI) (Pseudomonas aeruginosa [7]): inactive; growth inhibition (GI) (Pseudomonas aeruginosa [8]): inactive
NC(=S)N1N=C(Nc2nc(-c3ccc(Cl)cc3)c[nH]2)C[C@@H]1c1ccc(Cl)cc1 | – | – | – | – | – | 6 | – | – | – | – | 6 | 7 | – | – | – | – | – | – | – | – | growth inhibition (GI) (Staphylococcus aureus [1]): inactive; growth inhibition (GI) (Staphylococcus aureus [2]): inactive; growth inhibition (GI) (Staphylococcus aureus [3]): inactive; growth inhibition (GI) (Bacillus subtilis [4]): inactive; growth inhibition (GI) (Bacillus subtilis [5]): inactive; growth inhibition (GI) (Pseudomonas aeruginosa [7]): inactive; growth inhibition (GI) (Pseudomonas aeruginosa [8]): inactive; growth inhibition (GI) (Pseudomonas aeruginosa [9]): inactive; growth inhibition (GI) (Klebsiella pneumoniae [10]): inactive; growth inhibition (GI) (Aspergillus niger [13]): inactive; zone of inhibition (Aspergillus niger [14]): inactive
c1ccc(-c2c[nH]c(Nc3cc(-c4ccccc4)n(-c4nc(-c5ccccc5)cs4)n3)n2)cc1 | 27 | 28 | 30 | 24 | 26 | 27 | 15 | 17 | 20 | 28 | 29 | 33 | 32 | 34 | 12.5 | 50 | 50 | 50 | 12.5 | 25 | MBC (Staphylococcus aureus [21]): 50 µg; MBC (Bacillus subtilis [22]): 200 µg; MBC (Pseudomonas aeruginosa [23]): >200 µg; MBC (Klebsiella pneumoniae [24]): >200 µg; MFC (Aspergillus niger [25]): 100 µg; MFC (Penicillium chrysogenum [26]): 100 µg
O=C(N[C@H](CO)[C@H](O)c1ccc([N+](=O)[O-])cc1)C(Cl)Cl [CHLORAMPHENICOL] | 30 | 33 | 35 | 32 | 34 | 38 | 25 | 27 | 30 | 38 | 40 | 42 | 31 | 33 | 6.25 | 6.25 | 6.25 | 12.5 | – | – | –
